Compounds with a hit are over-represented: about 2.3% of the library has one in this group of screens.
TRPC4 agonist – TRPC4 (mouse) channel activation; Q9QUQ5; HEK293 TRPC4beta/mu-opioid, Fluo4 calcium fluorescence; stronger effect = higher value; B-score at 10 µM; 310,000 compounds, 0.49% hits; AID 2237;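 active = B-score above 5 SD of library B-scores, and initial fluorescence ratio not above library mean plus 5 SD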;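 also: positive B-score marks a calcium rise read as TRPC4 activation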
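Assay system: HEK293 stable line with TRPC4beta plus mu-opioid receptor; schedule: 45 min room-temperature Fluo4 loading, 110 s read; technique: kinetic Fluo4 calcium fluorescence; evaluation: integrated baseline-normalised fluorescence ratio, converted to per-well B score; controls: buffer (low) and maximal DAMGO (high)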
TRPC4 PAM – TRPC4 (mouse) allosteric potentiation. HEK293 TRPC4beta/mu-opioid, DAMGO EC20, Fluo-4 Ca2+ flux; stronger effect = higher value. B-score at 10 µM. 310,000 compounds, 0.42% hits. AID 2227;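 active = B-score of calcium response area above 5 SD of library B-scores, with initial fluorescence ratio within 5 SD of library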;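 also: B-score of integrated fluorescence ratio over time as area under calcium response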
TRPC4 inh – TRPC4 (mouse) channel inhibition. HEK293 TRPC4beta/mu-opioid, DAMGO-evoked Fluo4 calcium flux; stronger effect = lower value. B-score at 10 µM. 300,000 compounds, 0.39% hits. AID 2247;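 active = B-score over 3 SD under the library average, no early fluorescence shift, positive overall ratio signal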
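Assay system: HEK293 cells with stable TRPC4beta plus mu-opioid receptor expression; Probe or stimulus: DAMGO in two steps, submaximal then maximal; Dosing: single-point compound dosing; Measured by: Fluo4 calcium-dye fluorescence, kinetic read; Read-out basis: B score from integrated Fluo4 fluorescence ratio.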
TRPC6 activator – activates the mouse TRPC6 cation channel | Q61143 | HEK293-TRPC6 membrane potential dye fluorescence; stronger effect = higher value | B-score at 10 µM | 310,000 compounds, 0.13% hits | AID 2550;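 active = B-score of the integrated fluorescence ratio above library mean plus 3 SD, and starting fluorescence ratio within library mean plus 5 SD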;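 also: higher score means more depolarization so channel activation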
Target sequence (Q61143 whole entry, looked up): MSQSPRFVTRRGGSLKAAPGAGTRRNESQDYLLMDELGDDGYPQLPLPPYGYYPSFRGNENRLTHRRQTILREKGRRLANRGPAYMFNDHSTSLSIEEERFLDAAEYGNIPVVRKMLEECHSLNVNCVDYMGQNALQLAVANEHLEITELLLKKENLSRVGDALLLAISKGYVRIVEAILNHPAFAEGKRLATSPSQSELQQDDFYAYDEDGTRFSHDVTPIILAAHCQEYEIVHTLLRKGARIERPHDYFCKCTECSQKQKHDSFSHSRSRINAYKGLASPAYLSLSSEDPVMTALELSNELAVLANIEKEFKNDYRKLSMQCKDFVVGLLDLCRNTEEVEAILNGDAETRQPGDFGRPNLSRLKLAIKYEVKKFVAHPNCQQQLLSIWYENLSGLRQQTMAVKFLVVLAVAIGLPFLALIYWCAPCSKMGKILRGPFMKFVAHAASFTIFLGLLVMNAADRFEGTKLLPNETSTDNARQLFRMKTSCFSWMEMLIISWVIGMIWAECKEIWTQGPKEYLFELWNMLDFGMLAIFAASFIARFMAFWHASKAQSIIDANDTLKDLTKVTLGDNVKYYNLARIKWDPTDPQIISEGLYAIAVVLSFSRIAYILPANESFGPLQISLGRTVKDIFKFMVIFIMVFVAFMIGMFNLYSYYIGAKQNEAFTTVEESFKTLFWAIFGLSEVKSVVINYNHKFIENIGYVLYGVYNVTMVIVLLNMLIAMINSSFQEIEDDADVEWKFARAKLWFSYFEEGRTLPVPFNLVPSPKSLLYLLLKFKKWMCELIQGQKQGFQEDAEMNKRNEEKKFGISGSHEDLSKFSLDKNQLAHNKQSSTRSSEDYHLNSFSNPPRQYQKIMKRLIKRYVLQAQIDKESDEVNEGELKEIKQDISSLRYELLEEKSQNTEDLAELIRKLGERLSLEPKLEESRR
TRPC6 inhibitor – inhibitors of mouse TRPC6 channel; AID 2553; 310,000 compounds, 1.1% hits; HEK293-TRPC6, membrane potential dye, ACh-evoked depolarization; stronger effect = lower value; B-score at 10 µM;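 active = B-score under library mean minus 3 SD, initial fluorescence not abnormally high, positive integrated signal ratio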;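 also: B-score derived from integrated fluorescence ratio over the kinetic read; more negative B-score means stronger inhibition of depolarization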
TRPC4 sel inh 2 – second selectivity test of TRPC6 inhibitors: effect on mouse TRPC4; inhibition, % at 10 µM; shares compounds with TRPC6 inhibitor; HEK293 TRPC4/MOR, membrane potential dye fluorescence; channel activated by saturating DAMGO dose; AID 2776; 920 compounds, 42% hits;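 active = compounds whose fluorescence signal differed from control wells by over 3 SD, either direction, in both duplicate plates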
TRPC4 spec – selectivity of TRPC6 inhibitors: effect on mouse TRPC4; shares compounds with TRPC6 inhibitor; HEK293 TRPC4/mu-opioid, membrane potential fluorescence; activity change, negative = inhibition, % at 10 µM; 920 compounds, 61% hits; AID 2777;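 active = rise or fall in signal beyond 3 SD of buffer-only wells in both replicate plates, either sign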;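 also: integrated kinetic ratio of fluorescence range over baseline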
HEK293 MPD ctr 2-1 – second check of TRPC6 inhibitor effects in parental HEK293 cells | shares compounds with TRPC6 inhibitor | parental HEK293 membrane potential dye fluorescence; maximal acetylcholine challenge after compound addition | signal change vs control, % at 10 µM | 920 compounds, 31% hits;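 active = membrane potential signal moving either way by over 3 SD of the maximum-effect control, in both duplicate plates, meaning non-specific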
HEK293 MPD ctr-1 – counter-screen for TRPC6 inhibitors: effect in parental HEK293 cells; 920 compounds, 60% hits; membrane potential signal change, % at 10 µM; shares compounds with TRPC6 inhibitor; parental HEK293 membrane potential dye fluorescence; AID 2780;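 active = membrane potential signal shifting up or down by more than 3 SD of buffer-only wells, on both duplicate plates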
HEK293 MPD ctr-2 – parental HEK293 nonspecific activity of TRPC6 modulators; shares compounds with TRPC6 inhibitor; membrane potential dye fluorescence; membrane potential signal change, % at 10 µM; 2,400 compounds, 51% hits;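 active = membrane potential signal moves up or down beyond 5 SD from buffer-only wells, on both duplicate plates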
HEK293 MPD ctr 2-2 – second counter-screen for TRPC6 modulators: effect in parental HEK293 cells. shares compounds with TRPC6 inhibitor. membrane potential dye fluorescence; after compound, maximal acetylcholine stimulation. inhibition, % at 10 µM. 2,400 compounds, 14% hits. AID 488926;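 active = membrane potential signal drops by more than 5 SD from the mean control signal, in both duplicate plates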;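 also: plate controls were acetylcholine ECmax control wells for no effect and buffer only wells for full effect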
TRPC4/MOR mod – mouse TRPC4 off-target activity of TRPC6 modulators; shares compounds with TRPC6 inhibitor; HEK293 TRPC4/mu-opioid, membrane potential fluorescence; percent change from control (negative = decrease, positive = increase), % at 10 µM; 2,400 compounds, 69% hits;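 active = membrane potential signal moved up or down beyond 5 SD of buffer control wells, in both duplicate plates, actives on both sides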;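 also: plate controls were assay buffer wells for no effect and DAMGO maximal-effect wells for full effect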
TRPC4/MOR inh 2 – second selectivity test of TRPC6 modulators against mouse TRPC4; AID 488928; HEK293 TRPC4/mu-opioid, membrane potential dye fluorescence; stimulated with maximal-effect DAMGO; inhibition, % at 10 µM; 2,400 compounds, 55% hits; shares compounds with TRPC6 inhibitor;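 active = drop in membrane potential signal beyond 5 SD of the control wells in both duplicate plates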;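 also: TRPC4 counter screen for TRPC6 hits run under conditions tuned for TRPC6 not TRPC4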
TRPC6 inh conf – mouse TRPC6 inhibitor confirmation; inhibition, % at 10 µM; shares compounds with TRPC6 inhibitor; HEK293-TRPC6, membrane potential dye, ACh-evoked depolarization; AID 488960; 3,300 compounds, 43% hits;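 active = fluorescence ratio falls more than 5 SD below the full-stimulation control mean, in both duplicate runs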;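 also: integrated fluorescence ratio of peak minus minimum over baseline after agonist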
TRPC6 act conf – confirmation of mouse TRPC6 activators | shares compounds with TRPC6 inhibitor | 2,800 compounds, 11% hits | HEK293-TRPC6 membrane potential dye fluorescence, FDSS | AID 488961 | activation, % at 10 µM;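 active = ratio signal rise beyond 5 SD above unstimulated control wells' mean, seen in both duplicate runs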;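 also: plate controls were buffer EC0 wells for no effect and acetylcholine ECmax response for full effect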
An asterisk follows results filed as active; i = inactive; . = not tested or not shown; + = active, no number.

SMILES	TRPC4 agonist	TRPC4 PAM	TRPC4 inh	TRPC6 activator	TRPC6 inhibitor	HEK293 MPD ctr-2	HEK293 MPD ctr 2-2	TRPC4/MOR mod	TRPC4/MOR inh 2	TRPC6 inh conf	TRPC6 act conf	others
O=C(N/N=C/c1sc2ccccc2c1O)c1cccc2ccccc12	45*	i	i	22.4*	i	834.0%*	+	121.0%*	42.0%*	.	251.0%*
CC(=O)N1C(=O)CC(C)N(C(C)=O)c2ccc([N+](=O)[O-])cc21 (stereo not given)	i	i	i	i	i	.	.	.	.	.	.
C[n+]1ccccc1/C=C/c1ccc(F)c(F)c1	i	i	i	i	-7.21*	.	.	.	.	80.3%*	i	TRPC4 sel inh 2=i;TRPC4 spec=-33.6%*;HEK293 MPD ctr 2-1=33.5%*;HEK293 MPD ctr-1=-595.5%*
Cc1cc(NCCCCO)n2c(nc3ccccc32)c1C#N	i	i	i	i	i	.	.	.	.	.	.
O=C(NC1CCCCC1)C(c1ccccn1)N(C(=O)Cc1cccs1)c1ccc(Cl)cc1 (stereo not given)	i	i	i	i	-6.9*	.	.	.	.	i	.	TRPC4 sel inh 2=i;TRPC4 spec=22.0%*;HEK293 MPD ctr 2-1=i;HEK293 MPD ctr-1=10.6%*
CC(C)c1ccc(NC(=O)c2cc([N+](=O)[O-])ccc2N2CCOCC2)cc1	i	i	i	i	i	.	.	.	.	.	.
CCCn1c(NCc2c[nH]c3ccccc23)nc2ccccc21	i	i	i	i	-8.52*	.	.	.	.	i	i	TRPC4 sel inh 2=25.0%*;TRPC4 spec=-15.5%*;HEK293 MPD ctr 2-1=i;HEK293 MPD ctr-1=-209.0%*
Cc1ccc(SCCNC(=S)Nc2cc(C)ccc2C)cc1	i	i	i	i	i	.	.	.	.	.	.
CCOc1ccccc1NC(=O)C1=C(C)NC(=S)NC1c1cccs1 (stereo not given)	i	i	i	i	i	.	.	.	.	.	.
O=C(O)c1ccc(Cl)c(S(=O)(=O)N(Cc2ccccc2)c2ccc(F)cc2)c1	i	i	i	16.9*	i	140.0%*	i	22.5%*	i	i	144.0%*
O=C1NC(=S)S/C1=C/c1ccc(Oc2cnccn2)cc1	i	i	i	i	i	.	.	.	.	.	.
c1ccc(-c2nn3c(C4CCCCC4)nnc3s2)nc1	i	i	i	i	i	.	.	.	.	.	.
CCOc1cccc2sc(N(CCCN(C)C)C(=O)c3ccc(S(=O)(=O)N(C)CC4CCCO4)cc3)nc12 (stereo not given)	i	i	i	i	-7.42*	.	.	.	.	i	i	TRPC4 sel inh 2=47.5%*;TRPC4 spec=-13.9%*;HEK293 MPD ctr 2-1=i;HEK293 MPD ctr-1=i
Cc1cc(C)c2nc(N3CCN(C(=O)c4cccs4)CC3)sc2c1	i	i	i	i	-6.48*	i	i	i	i	i	i
CN(C)CCCNc1c2c(nc3ccccc13)CCC2	i	i	i	i	i	.	.	.	.	.	.
Cc1ccc(CNC(=O)CN2C(=O)COc3ccc(S(=O)(=O)N4CCCCC4)cc32)o1	i	i	i	i	i	.	.	.	.	.	.
CCCCCCc1ccc(N2C[C@H](CCCCC)[C@@H](CC(=O)NCc3ccccc3)C2=O)cc1	i	i	i	22.5*	i	344.5%*	i	77.0%*	i	i	169.0%*
O=C(CC1C(=O)NCCN1Cc1ccc(Cl)c(F)c1)NC1CCCCC1 (stereo not given)	i	i	i	i	i	.	.	.	.	.	.
O=[N+]([O-])c1ccc(CN2CCCCCC2)cc1	i	i	i	i	i	.	.	.	.	.	.
Cc1cccc(-c2nc(CN3CCCC(C(=O)NC4CCC(C)CC4)C3)c(C)o2)c1 (stereo not given)	i	i	i	i	-6.55*	182.5%*	i	33.0%*	46.5%*	i	.
CN(C)c1ccc(N=Nc2cccc(F)c2)cc1	i	i	i	i	i	.	.	.	.	.	.
N=c1c2c3c(sc2ncn1CCCO)CCCC3	i	i	i	i	i	.	.	.	.	.	.
Cc1c(OCC(=O)NCCCN2CCCC2=O)ccc2c3c(c(=O)oc12)CCCC3	i	i	i	i	i	.	.	.	.	.	.
CCN(CC)CC(=O)Nc1c2c(nc3ccccc13)N(C)CC2	i	i	i	i	-7.49*	-213.0%*	i	-30.5%*	54.0%*	47.5%*	i
Nc1c(C(=O)Nc2ccccc2)c2nc3ccccc3nc2n1-c1ccc(O)cc1	i	i	i	i	i	.	.	.	.	.	.
Cc1ccc(S(=O)(=O)N2CCC(=O)N(CCOC(=O)Nc3cc(C)cc(C)c3)CC2)cc1	i	i	i	14.3*	-8.28*	i	i	12.5%*	i	90.0%*	141.5%*
CCOC(=O)N1CCN(S(=O)(=O)c2cc(Br)cnc2N)CC1	i	i	i	i	-7.22*	.	.	.	.	i	i	TRPC4 sel inh 2=i;TRPC4 spec=i;HEK293 MPD ctr 2-1=i;HEK293 MPD ctr-1=i
Cc1ccc(S(=O)(=O)n2ccc3c2CCCC3=O)cc1	i	i	i	i	-5.07*	334.5%*	165.5%*	75.5%*	48.5%*	88.5%*	.
O=C(c1cccc(F)c1)N1CCN(c2cccc(Cl)c2)CC1	i	i	i	i	-16.1*	.	.	.	.	59.3%*	i	TRPC4 sel inh 2=i;TRPC4 spec=5.7%*;HEK293 MPD ctr 2-1=i;HEK293 MPD ctr-1=2.7%*
O=C1c2cccc(Cl)c2C(=O)c2c1cccc2N1CCCC1	i	i	i	i	-8.28*	-98.5%*	i	-26.0%*	75.5%*	i	i

Compound activity from PubChem.
